Active and inactive are the calls of the source. The rule behind the calls is not given here.
Tests used:
Format in all cases: functional
Escherichia coli = experiment: Antibacterial activity against Escherichia coli assessed as zone of inhibition at 5 uL and 32 degC after 36 hrs by disk diffusion method
Method in brief: (§1)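 Disc diffusion on AC agar, each strain spread evenly over the medium; test compounds given as 1% (w/v) DMSO solutions. Plates covered and incubated 36 h at 32 °C, then the diameter of the zone of inhibited growth measured in mm. Tetracycline served as antibacterial reference.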

OVCAR-4 = experiment: Growth inhibition of human OVCAR4 cells assessed as cell growth at 10^-5 M after 48 hrs by sulforhodamine B assay; conditions: OVCAR-4, 48 h, read-out: Activity
Method in brief: (§2)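 NCI-60 single high-dose screen run under the NCI protocol. Cells were incubated with compound at 10^-5 M for 48 h. The end point was determined by sulforhodamine B protein staining. Results are reported as percent growth of treated cells relative to untreated control cells.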

HL-60(TB) = experiment: Growth inhibition of human HL-60(TB) cells assessed as cell growth at 10^-5 M after 48 hrs by sulforhodamine B assay; conditions: HL-60, 48 h, read-out: Activity
Method in brief: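 NCI single high-dose screen across the 60-cell panel (leukemia, melanoma, lung, colon, brain, breast, ovary, kidney, prostate), run per NCI protocol. Cells incubated with compound at 10^-5 M for 48 h. Sulforhodamine B protein-binding dye end point. Reported as growth percent of treated vs untreated control cells.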

COLO 205 = experiment: Growth inhibition of human COLO205 cells assessed as cell growth at 10^-5 M after 48 hrs by sulforhodamine B assay; conditions: COLO 205, 48 h, read-out: Activity
Method in brief: (§3)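 NCI 60-cell panel single high-dose screen: compound applied at 10^-5 M for 48 h, endpoint by sulforhodamine B protein-binding dye. Values reported as growth percent of treated cells relative to untreated control cells.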

MDA-MB-435 = experiment: Growth inhibition of human MDA-MB-435 cells assessed as cell growth at 10^-5 M after 48 hrs by sulforhodamine B assay; conditions: MDA-MB-435, 48 h, read-out: Activity; method in brief: as §2
NCI-H522 = experiment: Growth inhibition of human NCI-H522 cells assessed as cell growth at 10^-5 M after 48 hrs by sulforhodamine B assay; conditions: NCI-H522, 48 h, read-out: Activity; method in brief: as §2
SN12C = experiment: Growth inhibition of human SN12C cells assessed as cell growth at 10^-5 M after 48 hrs by sulforhodamine B assay; conditions: read-out: Activity
Method in brief: (§4)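 NCI 60-cell panel single-dose screen under the NCI protocol. Cells are exposed to compound at one concentration (10^-5 M) for 48 h. The end point is protein staining with sulforhodamine B. Each line is reported as percent growth of treated cells relative to untreated control cells.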

RPMI-8226 = experiment: Growth inhibition of human RPMI8226 cells assessed as cell growth at 10^-5 M after 48 hrs by sulforhodamine B assay; conditions: RPMI-8226, 48 h, read-out: Activity; method in brief: as §2
TK-10 = experiment: Growth inhibition of human TK10 cells assessed as cell growth at 10^-5 M after 48 hrs by sulforhodamine B assay; conditions: TK-10, 48 h, read-out: Activity; method in brief: as §4
NCI-H322M = experiment: Growth inhibition of human NCI-H322M cells assessed as cell growth at 10^-5 M after 48 hrs by sulforhodamine B assay; conditions: read-out: Activity; method in brief: as §2
Aspergillus niger = experiment: Antifungal activity against Aspergillus niger assessed as zone of inhibition at 5 uL and 28 degC after 36 hrs by disk diffusion method
Method in brief: (§5)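 Agar disc diffusion with the test compound applied as a 1% (w/v) DMSO solution. Yeasts were grown on AC agar and Aspergillus niger on potato dextrose broth agar, each strain spread evenly. Plates were covered and kept 36 h at 28 °C, and the inhibition zone diameter was read in mm. Clotrimazole served as reference.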

Nakaseomyces glabratus = experiment: Antifungal activity against Candida glabrata assessed as zone of inhibition at 5 uL and 28 degC after 36 hrs by disk diffusion method; method in brief: as §5
MDA-MB-231 = experiment: Growth inhibition of human MDA-MB-231 cells assessed as cell growth at 10^-5 M after 48 hrs by sulforhodamine B assay; conditions: MDA-MB-231, 48 h, read-out: Activity; method in brief: as §2
SF-268 = experiment: Growth inhibition of human SF268 cells assessed as cell growth at 10^-5 M after 48 hrs by sulforhodamine B assay; conditions: SF-268, 48 h, read-out: Activity; method in brief: as §2
SR = experiment: Growth inhibition of human SR cells assessed as cell growth at 10^-5 M after 48 hrs by sulforhodamine B assay; conditions: read-out: Activity; method in brief: as §4
MCF7 = experiment: Growth inhibition of human MCF7 cells assessed as cell growth at 10^-5 M after 48 hrs by sulforhodamine B assay; conditions: MCF7, 48 h, read-out: Activity; method in brief: as §2
ACHN = experiment: Growth inhibition of human ACHN cells assessed as cell growth at 10^-5 M after 48 hrs by sulforhodamine B assay; conditions: read-out: Activity; method in brief: as §3
NCI-H460 = experiment: Growth inhibition of human NCI-H460 cells assessed as cell growth at 10^-5 M after 48 hrs by sulforhodamine B assay; conditions: NCI-H460, 48 h, read-out: Activity; method in brief: as §2
RXF 393 = experiment: Growth inhibition of human RXF393 cells assessed as cell growth at 10^-5 M after 48 hrs by sulforhodamine B assay; conditions: RXF 393, 48 h, read-out: Activity; method in brief: as §2
UACC-257 = experiment: Growth inhibition of human UACC257 cells assessed as cell growth at 10^-5 M after 48 hrs by sulforhodamine B assay; conditions: UACC-257, 48 h, read-out: Activity; method in brief: as §4
SNB-19 = experiment: Growth inhibition of human SNB19 cells assessed as cell growth at 10^-5 M after 48 hrs by sulforhodamine B assay; conditions: SNB-19, 48 h, read-out: Activity; method in brief: as §4
HCT-116 = experiment: Growth inhibition of human HCT116 cells assessed as cell growth at 10^-5 M after 48 hrs by sulforhodamine B assay; conditions: HCT-116, 48 h, read-out: Activity; method in brief: as §3
SW-620 = experiment: Growth inhibition of human SW620 cells assessed as cell growth at 10^-5 M after 48 hrs by sulforhodamine B assay; conditions: SW-620, 48 h, read-out: Activity; method in brief: as §4
K562 = experiment: Growth inhibition of human K562 cells assessed as cell growth at 10^-5 M after 48 hrs by sulforhodamine B assay; conditions: K562, 48 h, read-out: Activity; method in brief: as §3
OVCAR-5 = experiment: Growth inhibition of human OVCAR5 cells assessed as cell growth at 10^-5 M after 48 hrs by sulforhodamine B assay; conditions: OVCAR-5, 48 h, read-out: Activity; method in brief: as §2
Streptococcus entericus = experiment: Antibacterial activity against Streptococcus entericus assessed as zone of inhibition at 5 uL and 32 degC after 36 hrs by disk diffusion method; method in brief: as §1
LOX IMVI = experiment: Growth inhibition of human LOXIMVI cells assessed as cell growth at 10^-5 M after 48 hrs by sulforhodamine B assay; conditions: read-out: Activity; method in brief: as §3
OVCAR-3 = experiment: Growth inhibition of human OVCAR3 cells assessed as cell growth at 10^-5 M after 48 hrs by sulforhodamine B assay; conditions: OVCAR-3, 48 h, read-out: Activity; method in brief: as §2
HCC 2998 = experiment: Growth inhibition of human HCC2998 cells assessed as cell growth at 10^-5 M after 48 hrs by sulforhodamine B assay; conditions: HCC 2998, 48 h, read-out: Activity; method in brief: as §3

SMILES	diameter of the inhibition zone (DIZ) (Escherichia coli)	growth at 10 µM (OVCAR-4) [%]	growth at 10 µM (HL-60(TB)) [%]	growth at 10 µM (COLO 205) [%]	growth at 10 µM (MDA-MB-435) [%]	growth at 10 µM (NCI-H522) [%]	growth at 10 µM (SN12C) [%]	growth at 10 µM (RPMI-8226) [%]	growth at 10 µM (TK-10) [%]	growth at 10 µM (NCI-H322M) [%]	diameter of the inhibition zone (DIZ) (Aspergillus niger)	diameter of the inhibition zone (DIZ) (Nakaseomyces glabratus)	growth at 10 µM (MDA-MB-231) [%]	growth at 10 µM (SF-268) [%]	growth at 10 µM (SR) [%]	growth at 10 µM (MCF7) [%]	growth at 10 µM (ACHN) [%]	growth at 10 µM (NCI-H460) [%]	growth at 10 µM (RXF 393) [%]	growth at 10 µM (UACC-257) [%]	further results
CC(C)CCC[C@@H](C)[C@H]1CC[C@H]2C3=CCn4c(=O)ccc(=O)n4[C@@H]3CC[C@]12C	inactive	-32.4	-43.3	-93.1	-57.4	-66.1	-97.7	-41.5	-83.1	-55.3	inactive	8 mm	-89.2	-92.3	-34.6	-92.5	-95.1	-89.9	-76	-97.5	growth at 10 µM (SNB-19): -100%; growth at 10 µM (HCT-116): -44.6%; growth at 10 µM (SW-620): -91.6%; growth at 10 µM (K562): -40%; growth at 10 µM (OVCAR-5): -84.3%; diameter of the inhibition zone (DIZ) (Streptococcus entericus): 7 mm; growth at 10 µM (LOX IMVI): -89.5%; growth at 10 µM (OVCAR-3): -96.5%; growth at 10 µM (HCC 2998): -100%
CC(C)CCC[C@@H](C)[C@H]1CC[C@H]2C3=CC[C@@H]4C(=O)C=CC(=O)[C@@H]4[C@@H]3CC[C@]12C	inactive	-9.33	-5.46	12.4	-16.4	-46.1	20.1	8.72	-36.6	42.6	inactive	inactive	28.6	-61.2	13.2	8.65	4.54	2.88	-66.6	28.7	growth at 10 µM (SNB-19): 7.34%; growth at 10 µM (HCT-116): 3.29%; growth at 10 µM (SW-620): 20.4%; growth at 10 µM (K562): 9.94%; growth at 10 µM (OVCAR-5): 7.74%; diameter of the inhibition zone (DIZ) (Streptococcus entericus): inactive; growth at 10 µM (LOX IMVI): -43.4%; growth at 10 µM (OVCAR-3): 2.72%; growth at 10 µM (HCC 2998): -75.5%
CC(C)CCC[C@@H](C)[C@H]1CC[C@H]2[C@@H]3CCN4C(=O)CCC(=O)N4[C@@H]3CC[C@]12C	11 mm	103	72	90.3	97.7	80.2	88	56.6	108	117	inactive	inactive	98.2	74.5	79.7	88.5	90	107	102	76.2	growth at 10 µM (SNB-19): 162%; growth at 10 µM (HCT-116): 95%; growth at 10 µM (SW-620): 93.2%; growth at 10 µM (K562): 91%; growth at 10 µM (OVCAR-5): 91.5%; diameter of the inhibition zone (DIZ) (Streptococcus entericus): 10 mm; growth at 10 µM (LOX IMVI): 84.5%; growth at 10 µM (OVCAR-3): 104%; growth at 10 µM (HCC 2998): 86.6%

From ChEMBL document CHEMBL1806372, “Cytotoxic ring A-modified steroid analogues derived from Grundmann's ketone” (Eur J Med Chem, 2011)
